Source: ChEMBL document CHEMBL1155568, “Biological characterization of fusapyrone and deoxyfusapyrone, two bioactive secondary metabolites of Fusarium semitectum” (J Nat Prod, 2000)
Active and inactive are the calls of the source. The calls are words filed in the database; no cut-off is given here.

Experiments:
[1] = tested on: Cicer arietinum; assay: Phytotoxicity against chickpea cells at 10^-5 M; type: organism-based; conditions: 10 µM
Summary of the method: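 Cells came from 2-week-old chickpea leaves by enzyme digestion, washed in holding buffer at pH 5.55, and mixed 1:1 with compound (final 10^-5 to 10^-3 M in 1% MeOH). They were held 3 h at 25 °C in the dark, then stained with fluorescein diacetate. Viability was scored on 30 cells by fluorescence microscopy. Fusaric acid served as positive control; repeated twice.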

[2] = tested on: Kluyveromyces lactis; assay: Antifungal activity against Kluyveromyces lactis ITEM 1656 at 15 ug/disk by paper disk method; type: functional; conditions: read-out: IZ
Summary of the method: (§1)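 Agar overlay disk diffusion on plant-derived filamentous fungi and yeasts: 0.7% water-agar seeded with 10^4 conidia/mL or a yeast cell suspension, poured over PDA. 6-mm cellulose disks were loaded from methanolic solutions and air-dried, with nystatin as comparator. Plates ran 24-72 h at 25 °C; inhibition halo was measured over three disks. Agar beneath disks was subcultured on PDA to separate fungicidal from fungistatic, scored in four classes; run twice, averaged.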

[3] = tested on: Fusarium acuminatum; assay: Antifungal activity against Fusarium acuminatum ITEM 795 at 15 ug/disk by paper disk method; type: functional; conditions: read-out: IZ
Summary of the method: (§2)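 Agar diffusion: a 0.7% water-agar overlay carrying 10^4 conidia/mL (or yeast cells) is poured on PDA. 6-mm cellulose disks loaded with methanolic compound at 5 or 15 µg/disk are air-dried and applied, with nystatin as comparator. Plates incubated 24-72 h at 25 °C; inhibition halo diameter read from three disks. Agar under each disk is subcultured on PDA to score fungicidal/fungistatic effect. Experiment run twice and averaged.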

[4] = tested on: Aspergillus flavus; assay: Antifungal activity against Aspergillus flavus 3 after 24 hrs by broth micromethod assay; type: functional
Summary of the method: (§3)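 Broth microdilution in YNB with 0.5% glucose, phosphate buffer pH 7, using ten 2-fold dilutions (50-0.097 µg/mL). Inoculum from 24-48 h Sabouraud agar cultures, final 5 × 10^2 cells for C. albicans and C. kefyr, 5 × 10^3 cells/conidia for C. glabrata, Cryptococcus neoformans and Aspergillus. Incubated at 35 °C up to 72 h, read every 24 h. MIC is the complete absence of growth versus medium controls.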

[5] = tested on: Cryptococcus neoformans; assay: Antifungal activity against Cryptococcus neoformans 13 after 72 hrs by broth micromethod assay; type: functional; summary of the method: as §3
[6] = tested on: Cryptococcus neoformans; assay: Antifungal activity against Cryptococcus neoformans 13 after 24 hrs by broth micromethod assay; type: functional; summary of the method: as §3
[7] = tested on: Nakaseomyces glabratus; assay: Antifungal activity against Candida glabrata 12 after 24 hrs by broth micromethod assay; type: functional; summary of the method: as §3
[8] = tested on: Wickerhamomyces anomalus; assay: Antifungal activity against Pichia anomala ITEM 1625 at 15 ug/disk by paper disk method; type: functional; conditions: Hansenula anomala; read-out: IZ; summary of the method: as §1
[9] = tested on: Candida albicans; assay: Antifungal activity against Candida albicans at 50 ug/disk by paper disk method; type: functional, organism-based
[10] = tested on: Aspergillus parasiticus; assay: Antifungal activity against Aspergillus parasiticus ITEM 11 at 15 ug/disk by paper disk method; type: functional; conditions: read-out: IZ; summary of the method: as §2
[11] = tested on: Solanum lycopersicum; assay: Phytotoxicity in tomato stem assessed as chlorosis in the leaf at 10^-3 M by tomato cutting assay; type: organism-based; conditions: in vivo, 1000 µM
Summary of the method: (§4)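 Young greenhouse tomato plants were cut, and the stems were immersed in toxin solutions (MeOH stock diluted with water; 10^-3 to 10^-6 M). They were held 24 h at 22 °C under a 12-h photoperiod, then moved to distilled water for 48 h more, and symptoms were scored visually.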

[12] = tested on: Solanum lycopersicum; assay: Stimulation of root elongation in tomato at 10^-5 M; type: functional, organism-based
Summary of the method: (§5)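 Tomato seeds were surface-sterilized in 4% NaClO for 10 min and pregerminated 3 days in the dark. They were then placed 10 per dish on filter paper wetted with 2 mL of compound in 1% MeOH (10^-4 or 10^-5 M) and held 4 days at 25 °C under a 12-h photoperiod. Shoot and rootlet lengths were measured against control; done in triplicate, repeated once.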

[13] = tested on: Kluyveromyces marxianus; assay: Antifungal activity against Kluyveromyces fragilis ITEM 1657 at 15 ug/disk by paper disk method; type: functional; conditions: read-out: IZ; summary of the method: as §1
[14] = tested on: Cryptococcus neoformans; assay: Antifungal activity against Cryptococcus neoformans 13 after 48 hrs by broth micromethod assay; type: functional; summary of the method: as §3
[15] = tested on: Cicer arietinum; assay: Phytotoxicity in chickpea leaf assessed as necrosis in the leaf at 10^-3 M by leaf puncture assay; type: organism-based; conditions: in vivo, 1000 µM
Summary of the method: (§6)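 Tomato and chickpea leaves were punctured and treated with toxin dissolved in MeOH and diluted with water (final 4% MeOH), tested from 10^-2 to 10^-7 M. Chlorosis and necrosis were recorded visually as spot symptoms.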

[16] = tested on: Candida albicans; assay: Antifungal activity against Candida albicans 1 after 24 hrs by broth micromethod assay; type: functional; summary of the method: as §3
[17] = (§7) Toxicity against Artemia salina larvae; type: organism-based; conditions: in vivo
Summary of the method: (§8)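 Quadruplicate wells; mortality counted after 24 and 36 h at 27 °C. LC50 from probit analysis of dose-mortality data from six independent experiments.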

[18] = tested on: Kluyveromyces marxianus; assay: Antifungal activity against Candida kefyr Y0601 after 24 hrs by broth micromethod assay; type: functional; summary of the method: as §3
[19] = tested on: Aspergillus flavus; assay: Antifungal activity against Aspergillus flavus ITEM 9 at 15 ug/disk by paper disk method; type: functional; conditions: read-out: IZ; summary of the method: as §2
[20] = tested on: Candida albicans; assay: Antifungal activity against Candida albicans 2 after 24 hrs by broth micromethod assay; type: functional; summary of the method: as §3
[21] = tested on: Ascochyta rabiei; assay: Antifungal activity against Ascochyta rabiei ITEM 466 at 5 ug/disk by paper disk method; type: functional, organism-based; summary of the method: as §2
[22] = tested on: Penicillium brevicompactum; assay: Antifungal activity against Penicillium brevicompactum ITEM 449 at 15 ug/disk by paper disk method; type: functional; conditions: read-out: IZ; summary of the method: as §1
[23] = tested on: Alternaria alternata; assay: Antifungal activity against Alternaria alternata ITEM 750 at 15 ug/disk by paper disk method; type: functional; conditions: read-out: IZ; summary of the method: as §2
[24] = tested on: Solanum lycopersicum; assay: Stimulation of root elongation in tomato at 10^-4 M; type: functional, organism-based; summary of the method: as §5
[25] = tested on: Alternaria citri; assay: Antifungal activity against Alternaria citri ITEM 466 at 15 ug/disk by paper disk method; type: functional; conditions: read-out: IZ
Summary of the method: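 Agar overlay diffusion: 0.7% water-agar with 10^4 conidia/mL of test fungus poured over PDA; 6-mm cellulose disks impregnated with methanolic compound solution, air-dried. Incubated 25 °C for 24-72 h by fungus; growth-inhibition halo diameter from three replicate disks. Agar under disks then subcultured on PDA to score fungicidal/fungistatic classes. Repeated twice, averaged.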

[26] = tested on: Solanum lycopersicum; assay: Phytotoxicity in tomato leaf assessed as chlorosis in the leaf at 10^-4 M by tomato cutting assay; type: organism-based; conditions: in vivo, 100 µM; summary of the method: as §4
[27] = tested on: Cryptococcus neoformans; assay: Antifungal activity against Cryptococcus neoformans at 50 ug/disk paper disk method; type: functional, organism-based
[28] = tested on: Meyerozyma guilliermondii; assay: Antifungal activity against Candida guilliermondii ITEM 1638 at 15 ug/disk by paper disk method; type: functional; conditions: read-out: IZ; summary of the method: as §2
[29] = tested on: Nakaseomyces glabratus; assay: Antifungal activity against Candida glabrata 12 after 48 hrs by broth micromethod assay; type: functional; summary of the method: as §3
[30] = tested on: Kluyveromyces marxianus; assay: Antifungal activity against Candida kefyr Y0601 after 72 hrs by broth micromethod assay; type: functional; summary of the method: as §3
[31] = tested on: Penicillium verrucosum; assay: Antifungal activity against Penicillium verrucosum ITEM 439 at 5 ug/disk by paper disk method; type: functional, organism-based; summary of the method: as §1
[32] = tested on: Botrytis cinerea; assay: Antifungal activity against Botrytis cinerea ITEM 966 at 5 ug/disk by paper disk method; type: functional, organism-based; summary of the method: as §2
[33] = tested on: Solanum lycopersicum; assay: Phytotoxicity in tomato leaf assessed as necrosis in the leaf at 10^-3 M by leaf puncture assay; type: organism-based; conditions: in vivo, 1000 µM; summary of the method: as §6
[34] = tested on: Solanum lycopersicum; assay: Phytotoxicity in tomato leaf assessed as necrosis in the leaf at 10^-2 M by leaf puncture assay; type: organism-based; conditions: in vivo; summary of the method: as §6
[35] = tested on: Artemia salina; assay: as §7; type: organism-based; conditions: in vivo; summary of the method: as §8
[36] = tested on: Kluyveromyces marxianus; assay: Antifungal activity against Candida kefyr at 50 ug/disk by paper disk method; type: functional, organism-based
[37] = tested on: Kluyveromyces marxianus; assay: Antifungal activity against Candida kefyr Y0601 after 48 hrs by broth micromethod assay; type: functional; summary of the method: as §3

| Structure (SMILES) | Activity [1] | zone of inhibition at 15 µg/disc [2] [mm] | zone of inhibition at 15 µg/disc [3] [mm] | Activity [4] [µg/mL] | Activity [5] [µg/mL] | Activity [6] [µg/mL] | Activity [7] [µg/mL] | zone of inhibition at 15 µg/disc [8] [mm] | Activity [9] | zone of inhibition at 15 µg/disc [10] [mm] | Activity [11] | Activity [12] | zone of inhibition at 15 µg/disc [13] [mm] | Activity [14] [µg/mL] | Activity [15] | Activity [16] [µg/mL] | Activity [18] [µg/mL] | zone of inhibition at 15 µg/disc [19] [mm] | Activity [20] [µg/mL] | Activity [21] | further results |
| --- | --- | --- | --- | --- | --- | --- | --- | --- | --- | --- | --- | --- | --- | --- | --- | --- | --- | --- | --- | --- | --- |
| CCCCCCC(C)C/C(C)=C\C(C)/C=C(C)/C=C/C(O)C(C)(C)c1cc(O)c([C@@H]2O[C@@H](CO)C[C@@H](O)[C@@H]2O)c(=O)o1 (some centres undefined) [DEXOYFUSAPYRONE] | Active | 0 | 0 | 1.56 | 6.25 | 6.25 | >50 | 0 | inactive | 12.7 | Not Active | Active | 0 | 6.25 | Active | >50 | >50 | 12.4 | >50 | Active | LC50 [17]: 37.1 µM; zone of inhibition at 15 µg/disc [22]: 10.5 mm; zone of inhibition at 15 µg/disc [23]: 10.5 mm; Activity [24]: Active; zone of inhibition at 15 µg/disc [25]: 9.2 mm; Activity [26]: Active; Activity [27]: Active; zone of inhibition at 15 µg/disc [28]: 0 mm |
| CCCCCCC(C)C/C(C)=C\C(/C=C(C)/C=C/C(O)C(C)(C)c1cc(O)c([C@@H]2O[C@@H](CO)C[C@@H](O)[C@@H]2O)c(=O)o1)CO (some centres undefined) [FUSAPYRONE] | Active | 0 | 17.8 | 1.56 | 6.25 | 6.25 | >50 | 0 | inactive | 27.5 | Not Active | Active | 0 | 6.25 | Active | >50 | 0.78 | 27.3 | >50 | Active | Activity [29]: >50 µg/mL; Activity [30]: 3.12 µg/mL; Activity [31]: inactive; Activity [32]: inactive; Activity [33]: Active; Activity [34]: Active; Activity [35]: Not Active; Activity [36]: Active; zone of inhibition at 15 µg/disc [22]: 30 mm; zone of inhibition at 15 µg/disc [23]: 18.7 mm; Activity [24]: Active; zone of inhibition at 15 µg/disc [25]: 18 mm; Activity [26]: Active; Activity [27]: Active; Activity [37]: 1.56 µg/mL; zone of inhibition at 15 µg/disc [28]: 0 mm |
